Test results from PubChem BioAssay AID1258 (University of Pittsburgh Molecular Library Screening Center, 2008).
Hit rate of the full screen: of about 1,100 compounds, about 150 (14%) were called active. Inconclusive results (about 1%) are left out.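 How the source made its calls: active means inhibition above about 50% in both repeat tests (limit read from the data); inconclusive means one repeat under the set limit, the other over it; inactive means both repeats under the set limit.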 The list is a sample of the results.

Test: antileishmanial activity against promastigotes – 1 µM repeat of primary hits, confirmation (AID 1258)
Conditions: L. major promastigote growth, resazurin fluorescence, 48 h; at 1 µM; stronger effect = higher value
In short: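 System: Leishmania major promastigotes, whole-parasite viability assay; Quantity: 5,000 promastigotes per well; Buffer or medium: medium 199 plus 10% heat-inactivated FBS; Compound: 1 µM single concentration; Incubation: 44 h compound exposure, 4 h dye incubation, 28 °C; Read-out: promastigote viability inhibition; Controls: DMSO high/low controls plus tamoxifen reference.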

Row | Compound | inhibition
1 | CCOC(=O)/C(N=Nc1cc(C(=O)O)cc(C(=O)O)c1)=C(\O)CCl | -4.13% (inactive)
2 | COc1ccc2[nH]c(C)c(CCN(Cc3cccs3)C(=S)Nc3ccccc3OC)c2c1 | 28.7% (inactive)
3 | Cc1nnc(-c2ccc(Oc3ccc(C)c(C)c3)c([N+](=O)[O-])c2)o1 | -11.1% (inactive)
4 | Cn1c(-c2sc3cc(C(F)(F)F)cnc3c2-c2ccccc2)n[nH]c1=S | -17.6% (inactive)
5 | O=C(/C=C/Sc1ncn[nH]1)c1ccc(Cl)cc1 | 29.4% (inactive)
6 | COc1ccc(COC(=O)c2n[nH]c3ccccc23)cc1F | -13% (inactive)
7 | COc1ccc(-c2cc(C(F)(F)F)nc(S(C)(=O)=O)n2)cc1OC | 36.4% (inactive)
8 | COC(=O)C1=C(C)N(c2ccc(C)cc2)/C(=C/c2ccc(O)cc2)C1=O | 8.89% (inactive)
9 | O=C(CCN1C(=O)c2ccccc2C1=O)Nc1cccc(F)c1 | -12.6% (inactive)
10 | CC12CCC(C(=O)N(NC(=O)c3ccccc3O)C1=O)C2(C)C (stereo unspecified) | -15.5% (inactive)
11 | O=C(Nc1ccc2ccccc2c1)Nc1ccc2snnc2c1 | -30.1% (inactive)
12 | CCCCn1c(=S)[nH]c2cc(S(=O)(=O)N3CCCCC3)ccc21 | 9.63% (inactive)
13 | N#Cc1ccc(-c2nc3cc(C#N)c(C#N)cc3nc2-c2ccccc2)cc1C#N | -5.54% (inactive)
14 | Cc1nn(CC2CC2)c(=O)n1N(C)c1ncc(C(F)(F)F)cc1Cl | -15.7% (inactive)
15 | O=C(NC(Cc1c[nH]c2ccccc12)C(=O)N/N=C/c1ccc(Br)cc1)c1cccs1 (stereo unspecified) | -12.7% (inactive)
16 | CC(C)Cc1nn2c(=O)cc(O)nc2s1 | -1.83% (inactive)
17 | CCOC(=O)N1CCN(C(c2cccnc2)c2ccc3cccnc3c2O)CC1 (stereo unspecified) | -7.1% (inactive)
18 | c1ccc2cc(OCCN3CCCC3)ccc2c1 | 12.5% (inactive)
19 | COCCN(CCOC)S(=O)(=O)c1ccc(C(=O)Nc2nc3c(s2)CCc2ccccc2-3)cc1 | -8.24% (inactive)

Row | Compound | inhibition
20 | CC(=O)NC1C(OCc2ccccc2)OC(COC(C)=O)C(OC(C)=O)C1OC(C)=O (stereo unspecified) | -7.57% (inactive)
21 | c1ccc(Cc2cc[n+](Cc3ccccc3)cc2)cc1 | -17.2% (inactive)
22 | Cc1cccc(-n2c(C)cc(/C=N/NC(N)=S)c2C)c1 | 15.8% (inactive)
23 | Fc1cc(F)c2nc(Nc3nc4c(F)cccc4s3)sc2c1 | -9.65% (inactive)
24 | CS(=O)(=O)Nc1cccc(C2=NN(S(=O)(=O)c3ccccc3)C(c3cccs3)C2)c1 (stereo unspecified) | -8.88% (inactive)
25 | Cc1ccc(Nc2nc(CSc3nnnn3-c3ccccc3)cc(=O)[nH]2)cc1 | -2.73% (inactive)
26 | N#Cc1ccc(N2Cc3ccccc3/C2=N/C(=O)Nc2ccc(Cl)cc2)cc1 | 14% (inactive)
27 | Cc1cc(/C=C(/C#N)C(=O)Nc2ccc(Cl)cc2)c(C)n1-c1cccnc1 | -3.48% (inactive)
28 | C=CCNc1nnc(SCC(=O)N2CCCCC2)c2ccccc12 | -6.19% (inactive)
29 | Cc1nn(-c2ccccc2)c2sc(C(=O)N(Cc3ccco3)C(C)C(=O)NC(C)(C)C)cc12 (stereo unspecified) | -6.73% (inactive)
30 | Cc1cccc(-n2c(N)cc(=O)nc2SC(C)C(=O)NC2CCCCC2)c1 (stereo unspecified) | 29.9% (inactive)
31 | N#C/C=C\Oc1ccc(Cl)cc1N | -12.9% (inactive)
32 | CCOC(=O)c1c(C2CC2)csc1NC(=O)CSCc1c(C)noc1C | -3.56% (inactive)
33 | Cc1nc(N2CCOCC2)c2c(C)c(C(=O)Nc3ccc(C(F)(F)F)cc3)sc2n1 | 15.1% (inactive)
34 | O=C(c1cccnc1)N(c1cc2sc(=O)oc2c2ccccc12)S(=O)(=O)c1ccccc1 | 95.1% (active)
35 | c1ccc(-c2cc(-c3nnc4sc(-c5ccccn5)nn34)[nH]n2)cc1 | 50.6% (active)
36 | Cc1c(Br)cc(C(=O)N2CCCCCC2)c(C)c1C | -3.85% (inactive)
37 | Cc1nc([N+](=O)[O-])nn1C12CC3CC(CC(Br)(C3)C1)C2 | 38.5% (inactive)
38 | CC(=O)NC1C(Oc2ccc(C)cc2)OC2COC(c3ccco3)OC2C1O (stereo unspecified) | -11.1% (inactive)

Row | Compound | inhibition
39 | Clc1ccc(-n2nnnc2-c2cnc(-c3ccccn3)nc2-c2cccs2)cc1 | -17.1% (inactive)
40 | CCOC(=O)C1=C(CC)Nc2ccccc2N=C1NC(=O)c1cccc(S(=O)(=O)N2CCCC2)c1 | -9.84% (inactive)
41 | COc1ccc2c(c1)C=CC1(O2)N(CCO)c2ccccc2C1(C)C (stereo unspecified) | -3.93% (inactive)
42 | Nc1cccc(-c2cc(-c3ccccc3)nc(-c3cccc(N)c3)n2)c1 | -6.75% (inactive)
43 | CN(C)Cc1ccccc1C1(O)c2ccccc2CSc2ccccc21 (stereo unspecified) | -1.45% (inactive)
44 | N#Cc1ccccc1-n1c(N)c(C(=O)N2CCCC2)sc1=S | -0.236% (inactive)
45 | Clc1ccc(C2=CSC3=Nc4cccc5cccc(c45)N23)cc1 | -13.5% (inactive)
46 | CNC(=S)N/N=C/c1cn(Cc2ccc(C)cc2)c2ccccc12 | -4.3% (inactive)
47 | Cc1ccc(CN(N=Nc2nonc2N)c2nonc2N)c(C)c1 | -2.38% (inactive)
48 | CC1(C)CC(=O)c2c(n(S(=O)(=O)c3ccccc3)c3ccc(NS(=O)(=O)c4ccccc4)cc23)C1 | -25.3% (inactive)
49 | CCc1ccc(-c2nn(-c3ccccc3)cc2CSC(=N)N)cc1 | 46.8% (inactive)
50 | O=C1N(Cc2ccc3c(c2)OCO3)c2ccccc2C1(O)c1c[nH]c2ccccc12 (stereo unspecified) | 0.0749% (inactive)
51 | c1ccc(CC2CCN(c3nc4ccccc4n4cnnc34)CC2)cc1 | -11.4% (inactive)
52 | c1ccc(C2CCC(N3CCC(N4CCCCC4)CC3)CC2)cc1 (stereo unspecified) | 59.2% (active)
53 | O=C(c1ccc(-c2ccccc2)cc1)C1CCCN(C(=O)c2cncs2)C1 (stereo unspecified) | -12.9% (inactive)
54 | CN(C)c1ccc(/C=N\S(=O)(=O)c2ccccc2)cc1 | -0.93% (inactive)
55 | CN(C)c1ccc(/C=C2\NC(=S)N(Cc3ccccc3)C2=O)cc1 | -11.8% (inactive)
56 | CCc1nc(C)cn1S(=O)(=O)c1cc(OC)c(C)cc1C | 0.254% (inactive)
